Columns and labels:
Escherichia coli [1] = assay: Inhibition of Escherichia coli beta-lactamase TEM-171 using CENTA as substrate at 100 uM by UV spectrophotometric method relative to control
Procedure, shortened: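 Substrate and each inhibitor were tested at one fixed concentration. The initial rate V0 of substrate hydrolysis was recorded. The relative activity decrease (%) was calculated from V0 with inhibitor versus V0 of the enzyme-only control.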

Escherichia coli [2] = assay: Inhibition of Escherichia coli beta-lactamase TEM-171 assessed as initial hydrolysis rate of substrate CENTA at 100 uM by UV spectrophotometric method (reference value: 0.74 +/- 0.11 uM/s)
Procedure, shortened: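 TEM-171 β-lactamase at 10 nM. Substrate and each inhibitor were tested at one fixed concentration. The initial rate V0 of substrate hydrolysis was recorded. The relative activity decrease (%) was calculated from V0 with inhibitor versus V0 of the enzyme-only control.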

Question: How did the inhibition (Escherichia coli [1]) turn out when `O=C(O)CCC(=O)Nc1ccc(Oc2ccccc2)cc1` was run?
Answer: 1.4%

Question: What about the V0 (Escherichia coli [2]) of the same compound?
Answer: 0.73 µM/s

Question: Which inhibition (Escherichia coli [1]) does the source give for `O=C(O)CCCC(=O)Nc1ccc(Oc2ccccc2)cc1` here?
Answer: 1.4%

Question: What about the V0 (Escherichia coli [2]) of the same compound?
Answer: 0.73 µM/s

Question: Which inhibition (Escherichia coli [1]) does the source give for `O=C(O)CCCC(=O)Nc1ccc(Oc2ccc(Cl)cc2)cc1` here?
Answer: 1.4%

Question: What about the V0 (Escherichia coli [2]) of the same compound?
Answer: 0.73 µM/s

Question: For `O=C(O)CCC(=O)Nc1ccc(Oc2ccc(Cl)cc2Cl)cc1`, which inhibition (Escherichia coli [1]) is on record?
Answer: 38%

Question: What about the V0 (Escherichia coli [2]) of the same compound?
Answer: 0.46 µM/s

Question: For `O=C(O)CCCC(=O)Nc1ccc(Oc2ccc(Br)cc2)cc1`, which V0 (Escherichia coli [2]) is on record?
Answer: 0.53 µM/s

Question: `O=C(O)C(=O)Nc1ccc(Oc2ccc(Cl)cc2Cl)cc1` was tested. Which inhibition (Escherichia coli [1]) did it give?
Answer: 31%

Question: And the V0 (Escherichia coli [2])?
Answer: 0.51 µM/s

Question: What does the source list for `O=C(O)c1ccc(NC(=S)Nc2ccc(Oc3ccccc3)cc2)cc1`?
Answer: inhibition (Escherichia coli [1]): 20.3%; V0 (Escherichia coli [2]): 0.59 µM/s

Question: How did the inhibition (Escherichia coli [1]) turn out when `O=C(O)CCCC(=O)Nc1ccc(Oc2ccc(Cl)cc2Cl)cc1` was run?
Answer: 31%

Question: What about the V0 (Escherichia coli [2]) of the same compound?
Answer: 0.51 µM/s

Question: Which inhibition (Escherichia coli [1]) does the source give for `O=C(O)c1ccc(NC(=S)Nc2ccc(Oc3ccc(Cl)cc3)cc2)cc1` here?
Answer: 28.4%

Question: And the V0 (Escherichia coli [2])?
Answer: 0.53 µM/s

Question: For `O=C(O)CCC(=O)Nc1ccc(Oc2ccc(Br)cc2)cc1`, which inhibition (Escherichia coli [1]) is on record?
Answer: 28%

Question: What about the V0 (Escherichia coli [2]) of the same compound?
Answer: 0.53 µM/s

Question: How did the inhibition (Escherichia coli [1]) turn out when `O=C(O)CCC(=O)Nc1ccc(Oc2ccc(Cl)cc2)cc1` was run?
Answer: 5.4%

Question: And the V0 (Escherichia coli [2])?
Answer: 0.7 µM/s

Question: How did the inhibition (Escherichia coli [1]) turn out when `O=C(O)c1ccc(NC(=S)Nc2ccc(Oc3ccc(Cl)cc3Cl)cc2)cc1` was run?
Answer: 50%

Question: And the V0 (Escherichia coli [2])?
Answer: 0.37 µM/s

Reference: ChEMBL document CHEMBL4004865, “Synthesis, SAR and molecular docking study of novel non-β-lactam inhibitors of TEM type β-lactamase” (Bioorg Med Chem Lett, 2017)
